In ChEMBL document CHEMBL4689842, “EUbOPEN Chemogenomics Library wave 1” (2021):

Test system: HEK-293T
Experiment: Multiplex assay against HEK293T;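 as to Population Tubulin-Different-Phenotype (%): share of the cells with healthy nuclei that show this phenotype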
Format: toxicity, cell-based
Conditions: human
Method in brief: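 On a CQ1 microscope at 37°C and 5% CO2, live cells were imaged after compound addition. They had been stained at seeding with Hoechst33342, BioTracker Green Microtubule Cytoskeleton Dye, MitoTracker Red and Annexin V Alexa Fluor 680. CellPathfinder machine-learning gating assigned cells to Hoechst high-intensity objects or normal cells, normal cells to healthy, pyknosed or fragmented nuclei, and pyknosed cells to mitotic or apoptotic. Tubulin, mitochondrial-mass and membrane-permeability phenotypes are per cents of healthy-nucleus cells.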

[1] = 12 h, 1 µM, compound concentration 1 uM, replicate 1
[2] = 12 h, 1 µM, compound concentration 1 uM, replicate 2
[3] = 12 h, 10 µM, compound concentration 10 uM, replicate 1
[4] = 12 h, 10 µM, compound concentration 10 uM, replicate 2
[5] = 24 h, 1 µM, compound concentration 1 uM, replicate 1
[6] = 24 h, 1 µM, compound concentration 1 uM, replicate 2
[7] = 24 h, 10 µM, compound concentration 10 uM, replicate 1
[8] = 24 h, 10 µM, compound concentration 10 uM, replicate 2

SMILES: NC(=O)c1cccc(-c2cc(Nc3ccc(OC(F)(F)F)cc3)ncn2)c1
- Population Apoptotic (%) [1]: 23%
- Population Fragmented Nuclei (%) [1]: 12%
- Population Healthy Nuclei (%) [1]: 75%
- Population Hoechst High Intensity Objects (%) [1]: 7%
- Population Membrane Permeable-Phenotype (%) [1]: 4%
- Population Mitochondria Different-Phenotype (%) [1]: 5%
- Population Mitotic Cells (%) [1]: 76%
- Population Normal (%) [1]: 92%
- Population Pyknosed Nuclei (%) [1]: 12%
- Population Tubulin-Different-Phenotype (%) [1]: 3%
- Total Cell Count [1]: 801
- Population Apoptotic (%) [2]: 9%
- Population Fragmented Nuclei (%) [2]: 7%
- Population Healthy Nuclei (%) [2]: 88%
- Population Hoechst High Intensity Objects (%) [2]: 1%
- Population Membrane Permeable-Phenotype (%) [2]: 0%
- Population Mitochondria Different-Phenotype (%) [2]: 10%
- Population Mitotic Cells (%) [2]: 90%
- Population Normal (%) [2]: 98%
- Population Pyknosed Nuclei (%) [2]: 4%
- Population Tubulin-Different-Phenotype (%) [2]: 5%
- Total Cell Count [2]: 1607
- Population Apoptotic (%) [3]: 18%
- Population Fragmented Nuclei (%) [3]: 15%
- Population Healthy Nuclei (%) [3]: 54%
- Population Hoechst High Intensity Objects (%) [3]: 17%
- Population Membrane Permeable-Phenotype (%) [3]: 4%
- Population Mitochondria Different-Phenotype (%) [3]: 4%
- Population Mitotic Cells (%) [3]: 81%
- Population Normal (%) [3]: 82%
- Population Pyknosed Nuclei (%) [3]: 29%
- Population Tubulin-Different-Phenotype (%) [3]: 4%
- Total Cell Count [3]: 597
- Population Apoptotic (%) [4]: 24%
- Population Fragmented Nuclei (%) [4]: 4%
- Population Healthy Nuclei (%) [4]: 89%
- Population Hoechst High Intensity Objects (%) [4]: 2%
- Population Membrane Permeable-Phenotype (%) [4]: 0%
- Population Mitochondria Different-Phenotype (%) [4]: 14%
- Population Mitotic Cells (%) [4]: 75%
- Population Normal (%) [4]: 97%
- Population Pyknosed Nuclei (%) [4]: 6%
- Population Tubulin-Different-Phenotype (%) [4]: 6%
- Total Cell Count [4]: 1186
- Population Apoptotic (%) [5]: 22%
- Population Fragmented Nuclei (%) [5]: 12%
- Population Healthy Nuclei (%) [5]: 81%
- Population Hoechst High Intensity Objects (%) [5]: 4%
- Population Membrane Permeable-Phenotype (%) [5]: 7%
- Population Mitochondria Different-Phenotype (%) [5]: 3%
- Population Mitotic Cells (%) [5]: 77%
- Population Normal (%) [5]: 95%
- Population Pyknosed Nuclei (%) [5]: 5%
- Population Tubulin-Different-Phenotype (%) [5]: 4%
- Total Cell Count [5]: 1111
- Population Apoptotic (%) [6]: 3%
- Population Fragmented Nuclei (%) [6]: 23%
- Population Healthy Nuclei (%) [6]: 74%
- Population Hoechst High Intensity Objects (%) [6]: 3%
- Population Membrane Permeable-Phenotype (%) [6]: 4%
- Population Mitochondria Different-Phenotype (%) [6]: 2%
- Population Mitotic Cells (%) [6]: 96%
- Population Normal (%) [6]: 96%
- Population Pyknosed Nuclei (%) [6]: 2%
- Population Tubulin-Different-Phenotype (%) [6]: 6%
- Total Cell Count [6]: 2709
- Population Apoptotic (%) [7]: 17%
- Population Fragmented Nuclei (%) [7]: 16%
- Population Healthy Nuclei (%) [7]: 66%
- Population Hoechst High Intensity Objects (%) [7]: 11%
- Population Membrane Permeable-Phenotype (%) [7]: 3%
- Population Mitochondria Different-Phenotype (%) [7]: 4%
- Population Mitotic Cells (%) [7]: 82%
- Population Normal (%) [7]: 88%
- Population Pyknosed Nuclei (%) [7]: 17%
- Population Tubulin-Different-Phenotype (%) [7]: 6%
- Total Cell Count [7]: 593
- Population Apoptotic (%) [8]: 4%
- Population Fragmented Nuclei (%) [8]: 9%
- Population Healthy Nuclei (%) [8]: 85%
- Population Hoechst High Intensity Objects (%) [8]: 3%
- Population Membrane Permeable-Phenotype (%) [8]: 1%
- Population Mitochondria Different-Phenotype (%) [8]: 6%
- Population Mitotic Cells (%) [8]: 95%
- Population Normal (%) [8]: 96%
- Population Pyknosed Nuclei (%) [8]: 4%
- Population Tubulin-Different-Phenotype (%) [8]: 11%
- Total Cell Count [8]: 1486
